# What was measured:
# Caspase-1 = target: T1, Caspase-1 (Homo sapiens, UniProt P29466); assay: Inhibition of caspase 1 (unknown origin) using YVAD-AFC as substrate by fluorescence analysis
# T1 sequence (P29466 whole entry): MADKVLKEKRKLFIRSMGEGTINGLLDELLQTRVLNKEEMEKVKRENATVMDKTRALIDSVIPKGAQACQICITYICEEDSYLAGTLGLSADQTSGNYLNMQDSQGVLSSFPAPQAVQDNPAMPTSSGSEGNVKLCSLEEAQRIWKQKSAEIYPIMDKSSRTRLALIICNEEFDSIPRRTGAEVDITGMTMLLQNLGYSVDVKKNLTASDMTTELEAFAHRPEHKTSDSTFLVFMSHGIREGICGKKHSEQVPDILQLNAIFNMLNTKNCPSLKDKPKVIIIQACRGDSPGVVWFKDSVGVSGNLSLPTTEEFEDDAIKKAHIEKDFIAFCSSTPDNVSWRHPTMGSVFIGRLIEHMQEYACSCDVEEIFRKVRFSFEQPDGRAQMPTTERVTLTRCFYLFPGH
# In short: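 Caspase-1 activity is followed as a time course of fluorescence from cleavage of an AFC-labelled peptide substrate (Ex/Em 400/505 nm). Compounds are tested as a 10-dose series with 3-fold serial dilution starting at 100 μM or 10 μM. IC50 is the concentration halving enzyme activity. Curves are fitted only when activity at the top concentration is below 60%.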
# Caspase-1 (Homo sapiens) = target: T2, Caspase-1 (Homo sapiens) (UniProt P29466); assay: Inhibition of caspase 1 (unknown origin) assessed as enzyme residual activity using YVAD-AFC as substrate at 100 uM by fluorescence analysis
# T2 sequence (whole entry): T1 sequence (P29466 whole entry)
# In short: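 Caspase-1 cleavage of an AFC-labelled peptide substrate is monitored over time by fluorescence (Ex/Em 400/505 nm). Residual enzyme activity is expressed as % with 100 μM compound, relative to an untreated control.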
# [1] = Cytotoxicity against human U-937 cells assessed as reduction in cell viability at 100 uM after 48 hrs by MTT assay; type: toxicity, cell-based; conditions: read-out: INH
# In short: (§1)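 Human histiocytic lymphoma U937 cells are grown in RPMI 1640 with 10% FBS, penicillin and streptomycin at 37 °C under 5% CO₂. They are seeded at 10000 cells/well and exposed to compound from 1 nM to 100 μM for 48 h, with matched DMSO-only solvent controls. MTT (0.1 mg) is added for 4 h at 37 °C, cells are lysed, and A595 is read. Viability is given as % of control, as the mean of three independent experiments.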
# U-937 = assay: Cytotoxicity against human U-937 cells assessed as reduction in cell viability at 10 to 100 nM after 48 hrs by MTT assay; type: toxicity, cell-based; conditions: u-937, 48 h, 0.1 µM, dose 10-100 nM; in short: as §1
# [2] = Inhibition of LPS-induced IL-1beta secretion in human U-937 cells measured after 24 hrs by ELISA; type: functional, cell-based; conditions: U-937, 24 h
# In short: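 U937 human histiocytic lymphoma cells, grown in RPMI 1640 with 10% FBS, differentiated into macrophages with […] for 24h. Compound given at graded concentrations, 10 μM down to 1 nM, together with LPS (1 μg/ml) for 24h. Supernatants frozen at −80 °C, then IL-1β measured by sandwich ELISA. IC50 taken from regression of % inhibition against log concentration.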
# [3] = Inhibition of LPS-induced IL-1beta secretion in human U-937 cells preincubated for 4 hrs with LPS followed by compound treatment for overnight by ELISA; type: functional, cell-based
# In short: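 U937 cells in RPMI 1640 with 10% FBS, differentiated with […] for 24h. Primed with LPS (1 μg/ml) for 4h, then compound added at graded concentrations, 10 μM down to 1 nM, overnight. Supernatants stored at −80 °C, and human IL-1β measured by sandwich ELISA. IC50 from regression of % inhibition against log concentration.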
Structure (SMILES),IC50 (Caspase-1),Activity (Caspase-1 (Homo sapiens)),further results
CC(C)(C)CC(c1nnnn1CCCC(=O)N1CCc2ccccc2C1)N(Cc1ccccc1)CC(O)CC(=O)O (stereo unspecified),10.3 µM,2.91%,–
O=C(O)CC(O)CN[C@H](c1ccccc1)c1nnnn1CCCC(=O)N1CCc2ccccc2C1 (stereo partly specified),–,40.5%,–
CC(C)CC(NCC(O)CC(=O)O)c1nnnn1CCCC(=O)N1CCc2ccccc2C1 (stereo unspecified),79.4 µM,43.7%,–
O=C(O)CC(O)CN[C@@H](c1cccs1)c1nnnn1CCCC(=O)N1CCc2ccccc2C1 (stereo partly specified),–,29%,–
CC(C)C(NCC(O)CC(=O)O)c1nnnn1CCCC(=O)N1CCc2ccccc2C1 (stereo unspecified),–,77.8%,–
COc1cc2c(cc1OC)CN(C(=O)CCCn1nnnc1C(NCC(O)CC(=O)O)C1CC1)CC2 (stereo unspecified),–,80.6%,–
O=C(O)C[C@@H](O)CN[C@H](c1ccccc1)c1nnnn1CCCC(=O)NCc1ccccc1,–,63.3%,–
CC(C)CC(c1nnnn1CCCC(=O)N1CCc2ccccc2C1)N(Cc1ccc(F)cc1)CC(O)CC(=O)O (stereo unspecified),20.7 µM,2.06%,–
O=C(O)CC(O)CNC(c1nnnn1CCCC(=O)NCc1ccccc1)C1CC1 (stereo unspecified),–,77.1%,–
CC(C)(C)C(NCC(O)CC(=O)O)c1nnnn1CCCC(=O)N1CCc2ccccc2C1 (stereo unspecified),–,61.9%,–
CC(C)(C)CC(c1nnnn1CCCC(=O)N1CCc2ccccc2C1)N(Cc1ccc(F)cc1)CC(O)CC(=O)O (stereo unspecified),12.7 µM,3.9%,–
COc1cc2c(cc1OC)CN(C(=O)CCCn1nnnc1C(CC(C)(C)C)NCC(O)CC(=O)O)CC2 (stereo unspecified),14.6 µM,9.49%,–
CC(C)(C)C[C@H](c1nnnn1CCCC(=O)N1CCc2ccccc2C1)N(Cc1ccccc1)CC(O)CC(=O)O (stereo partly specified),–,4.45%,–
O=C(O)CC(O)CNC(c1cccs1)c1nnnn1CCCC(=O)N1CCc2ccccc2C1 (stereo unspecified),–,77.2%,–
O=C(O)CC(O)CNC(c1nnnn1CCCC(=O)N1CCc2ccccc2C1)C1CC1 (stereo unspecified),–,90%,–
COc1cc2c(cc1OC)CN(C(=O)CCCn1nnnc1C(NCC(O)CC(=O)O)C(C)(C)C)CC2 (stereo unspecified),–,96.7%,–
CC(C)(C)CC(NCC(O)CC(=O)[O-])c1nnnn1CCCC(=O)N1CCc2ccccc2C1.[Na+] (stereo unspecified),15.1 µM,8.12%,"cytotoxicity at 48 h, 100 µM [1]: 50%; Activity (U-937): Non-Toxic; IC50 [2]: 50.1 µM"
O=C(O)C[C@H](O)CN[C@H](c1cccs1)c1nnnn1CCCC(=O)NCc1ccccc1,–,69.8%,–
O=C(O)CC(O)CN[C@H](c1cccs1)c1nnnn1CCCC(=O)N1CCc2ccccc2C1 (stereo partly specified),–,37.2%,–
CC(C)(C)C[C@@H](NCC(O)CC(=O)O)c1nnnn1CCCC(=O)N1CCc2ccccc2C1 (stereo partly specified),–,9.71%,–
O=C(O)C[C@H](O)CN[C@@H](c1ccccc1)c1nnnn1CCCC(=O)NCc1ccccc1,–,62.4%,–
CC(C)CC(c1nnnn1CCCC(=O)N1CCc2ccccc2C1)N(Cc1ccccc1)CC(O)CC(=O)[O-].[Na+] (stereo unspecified),12.1 µM,2.47%,"cytotoxicity at 48 h, 100 µM [1]: 50%; Activity (U-937): Non-Toxic; IC50 [3]: 0.85 µM; IC50 [2]: 0.35 µM"
O=C(O)CC(O)CN[C@@H](c1cccs1)c1nnnn1CCCC(=O)NCc1ccccc1 (stereo partly specified),–,49.6%,–
O=C(O)CC(O)CN[C@@H](c1ccccc1)c1nnnn1CCCC(=O)N1CCc2ccccc2C1 (stereo partly specified),–,48.6%,–
CC(C)(C)CC(NCC(O)CC(=O)O)c1nnnn1CCCC(=O)NCc1ccccc1 (stereo unspecified),–,59.9%,–
O=C(O)CC(O)CNC(c1ccccc1)c1nnnn1CCCC(=O)N1CCc2ccccc2C1 (stereo unspecified),94.1 µM,48%,–
